Hits are enriched below; roughly 1.9% of the tested compounds scored in any of these assays.
rRNA inh HTS = inhibitors of bacterial rRNA selective over humanized ribosomes; hit rate 1.6% among 350,000; E. coli WT GFP vs humanized-ribosome RFP mutants, fluorescence, 24 h; active compounds read low; DMSO median 0, no signal -100; GFP signal change (wild-type ribosome), % (test concentration not listed);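 active = significant combined selectivity score with lowered wild-type GFP, culture density cut under 30%, mutant RFP and density less affected; inactive = any of these conditions unmet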
RAD54 branch = inhibitors of human RAD54 branch migration. RAD54 Holliday junction branch migration, FAM/BHQ fluorescence. inhibition, % at 10.4 µM. Q92698. hit rate 0.14% among 360,000;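 active = mean normalized replicate activity at least 40 and at least half of replicates scoring 40 or more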;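 also: 0% = median of neutral control wells and 100% = median of positive control wells; inhibitors cause a drop in the FAM fluorescence signal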
Cneo AK release = causes C. neoformans cell lysis. lysis activity, % at 15 µM. AID 651654. hit rate 0.2% among 360,000. adenylate kinase release luminescence, 4 h; normalised: neutral wells 0, clomiphene wells 100;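 active = mean lysis activity across replicates of at least 80%, whatever share of replicates individually reach that level; inactive = mean lysis activity below 80%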
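Schedule: static 4 h at 37 °C with compound, 1 h detection; system: C. neoformans cells; benchmarks: Clomiphene as positive control; buffer or medium: fresh YPD medium; measure: luminescence rise reflecting yeast cell lysis; measured by: luminescent adenylate kinase detection reagent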
RAD52 inh = RAD52 (human) annealing inhibition; P43351; recombinant RAD52 DNA annealing, FRET fluorescence; inhibition, % at 18.7 µM; hit rate 0.46% among 360,000;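 active = every replicate showing at least 50% inhibition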
Target sequence (P43351 whole entry, looked up): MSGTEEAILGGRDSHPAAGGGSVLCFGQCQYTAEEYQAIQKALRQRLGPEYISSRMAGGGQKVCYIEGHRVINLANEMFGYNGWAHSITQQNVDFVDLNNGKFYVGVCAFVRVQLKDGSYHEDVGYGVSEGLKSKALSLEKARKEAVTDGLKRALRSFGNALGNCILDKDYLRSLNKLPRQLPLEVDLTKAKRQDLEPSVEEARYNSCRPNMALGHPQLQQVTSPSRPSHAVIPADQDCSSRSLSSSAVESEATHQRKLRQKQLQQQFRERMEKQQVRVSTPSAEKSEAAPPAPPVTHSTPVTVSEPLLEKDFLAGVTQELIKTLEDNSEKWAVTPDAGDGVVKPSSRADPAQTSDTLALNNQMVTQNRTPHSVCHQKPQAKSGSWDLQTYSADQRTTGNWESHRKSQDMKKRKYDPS
PglD DTNB = inhibitors of Campylobacter jejuni PglD acetyltransferase. AID 602405. inhibition, % at 12.5 µM. purified PglD enzyme, DTNB colorimetric CoA detection. hit rate 0.098% among 360,000; in the data active = inhibition above about 16%, passing the limit was not always enough
DNA binding = counter-screen for Rad54 inhibitors: DNA binding compounds | shares compounds with RAD54 branch | Acridine orange-DNA displacement, fluorescence polarization, 20 min | AC50, µM (highest dose often 35 µM), for inactives: at the top dose activity change, negative = DNA binding | hit rate 8% among 460 | AID 651673;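 active = signal drop giving an AC50 within twice the top valid tested concentration of each sample, actives reach about 35 µM in these data; inactive = activity opposite to expected, plus the rest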;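 also: polarization loss reports compound binding to salmon sperm DNA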
PglD confirm = PglD (C. jejuni) inhibition confirmation; shares compounds with PglD DTNB; Purified C. jejuni PglD, DTNB absorbance 412 nm; inhibition, % at 20 µM; 320 tested, under 10 active;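 active = mean inhibition across replicates of at least 20% with every single replicate also at 20% or more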;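 also: initial rate of CoA release by acetyl transfer from AcCoA to the UDP-4-amino sugar; 0% = median of neutral control wells and 100% = median of positive control wells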
RAD52 DNA ctr = binds DNA, flagging false RAD52 inhibitor hits. shares compounds with RAD52 inh. AC50, µM. hit rate 8% among 1,000. AID 652128. Salmon sperm DNA/acridine orange FP displacement, DNA binding;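 active = fitted half-maximal concentration for signal loss at or below twice the highest dose tested, in every separate run, actives reach about 64 µM in these data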
AID977628 = growth of wild-type and h24-humanized E. coli strains – h24 mutant RFP vs wild-type GFP, cherry-pick, dose response; shares compounds with rRNA inh HTS; E. coli WT GFP strain growth, fluorescence, 24 h; activity change, negative = inhibition at 50 µM; 1,900 tested, under 10 active; AID 977628;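 active = compound lowering the normal-ribosome reporter at least twice as much as the humanized-ribosome reporter, growth loss under a set limit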;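 also: wild-type GFP and h24 humanized RFP strains co-cultured 1 to 1 per well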
* = called active by the depositor; i = inactive; ? = inconclusive; . = no result shown.

SMILES	rRNA inh HTS	RAD54 branch	Cneo AK release	RAD52 inh	PglD DTNB	PglD confirm	others
COc1cccc(S(=O)(=O)N2C[C@@H]3N[C@H](C2)C3c2ccc(-c3ccccc3C)cc2)c1 (stereo not given in full)	11	.	.	43	.	.
CCCN(CCC)CCCNC(=O)c1cc2c(=O)n(C)c3ccccc3c2n1C	-10	?	1	16	-3	.	DNA binding=-11%
CCSc1nnc(NC(=O)[C@@H](NC(=O)c2cccc(C)c2)C(C)C)s1	.	2	2	.	23*	1
O=C1C(c2ccc(F)cc2)N(C2CCCCC2)C(=O)CN1C1CCCC1 (stereo not given)	.	?	2	.	1	.	DNA binding=-12%
CCOc1ccc2nc(NC(=O)CS(=O)(=O)c3ccccc3)sc2c1	.	-10	-3	.	0	.
Cc1ccccc1NC(=O)COc1ccccc1C	-24	2	1	-25	2	.
CN(C)CCCNc1nc(-c2ccccc2)nc2ccccc12	26	67*	6	48	-1	.	DNA binding=-22%
Oc1ccc(CCNc2c3ccccc3nc3ccccc23)cc1O	-26	116*	3	106*	-3	.	DNA binding=25µM*
O=S(=O)(Cc1ccccc1)N1CC2(C1)[C@@H](c1ccccc1)[C@H](CO)N2CC1CC1	-3	.	.	.	.	.
CC(=O)Nc1ccc(SCC(=O)Nc2ccccc2-c2ccccc2)cc1	-22	-9	-3	-15	20*	-2
CCOc1ccc(-c2n[nH]c(C(=O)NN)c2C)cc1	4	2	-2	-13	83*	-6
Cc1ccc(Nc2cc(C)nc3c(C)cccc23)cc1	41	?	0	10	0	.	DNA binding=-6%
Cc1cccc2[nH]c(CN(C)Cc3nc(CC4CC4)no3)nc12	-2	-2	1	-4	36*	-3
CCOC(=O)C1CCN(S(=O)(=O)c2ccc3c(c2)CC(=O)N3C)CC1	3	-2	-2	-9	41*	5
O=C1CSC(c2cccnc2)N1Cc1cccnc1 (stereo not given)	12	6	-1	-16	23*	11
O=[N+]([O-])c1ccc(-c2ccn[nH]2)o1	-57	.	.	-18	.	.
COc1ccccc1NC(=O)CNC(=O)c1ccccc1	.	52*	0	.	5	.	DNA binding=-14%
C/C(CC1CC(COCC(C)C)OC1=O)=N\Nc1nc(-c2ccccc2)cs1 (stereo not given)	.	-3	-3	.	-2	.
COc1ccccc1CNc1nc(NCc2ccccc2OC)c2sccc2n1	-11	0	0	-10	9	.
Cc1nc2ccccc2c2oc(C(=O)NCCN3CCCCC3C)cc12 (stereo not given)	2	52*	1	-5	-3	.	DNA binding=-19%
C[C@H]1CN([C@@H](C)CO)C(=O)c2cccc(NC(=O)Nc3ccc4c(c3)OCO4)c2O[C@@H]1CN(C)C(=O)Nc1ccccc1	0	3	-4	.	-1	.
CN(C)CCNC(=O)c1cccc(-c2cnc3c(NC=O)cc(-c4cc(F)c(F)c(F)c4)cn23)c1	-53	34	0	67*	-3	.	RAD52 DNA ctr=i
C[C@@H]1CCCCO[C@H](CN(C)C(=O)CCCN(C)C)[C@@H](C)CN([C@H](C)CO)C(=O)c2cc(NC(=O)Nc3ccc(F)cc3)ccc2O1	4	7	-1	13	1	.
C[C@@H]1CCCCO[C@@H](CN(C)S(=O)(=O)c2ccccc2)[C@@H](C)CN([C@@H](C)CO)C(=O)c2cc(NC(=O)Nc3ccc4c(c3)OCO4)ccc2O1	0	1	0	-10	1	.
O=C(C1=C[C@@H](c2ccccc2)C[C@@H](OCc2ccc(CO)cc2)O1)N1CCCC1	.	.	-1	8	.	.
SMILES	rRNA inh HTS	RAD54 branch	Cneo AK release	RAD52 inh	PglD DTNB	PglD confirm	others
CCCC(=O)N1CC2(CN(C(C)=O)C2)c2c(n(C)c3cc(OC)ccc23)[C@H]1CO	1	.	.	.	.	.
Cc1ccc2oc(=O)c(/C=C(\O)CC(C)C)nc2c1	.	-3	1	.	21*	2
CN(C)CCNc1ncnc2c1sc1nc(N3CCCC3)c3c(c12)CC(C)(C)OC3	-21*	97*	3	88*	-4	.	DNA binding=-1%;RAD52 DNA ctr=i;AID977628=-5.3
CC(=O)NC1C(=O)N(CCN2CCOCC2)c2ccc(Cl)cc21 (stereo not given)	18	-3	-1	15	25*	48*
O=C(NC(Cc1c[nH]c2ccccc12)C(=O)O)c1ccc(F)cc1 (stereo not given)	2	.	.	-7	.	.
CCCNC(=O)Nc1ccc2c(c1)C(=O)N(C)C[C@@H](OC)[C@H](C)CN(C(=O)CC)[C@@H](C)CO2	1	1	1	.	-1	.
C[C@@H](NC(=O)C[C@@H]1C[C@H]2c3cc(NC(=O)C4CCC4)ccc3O[C@H]2[C@H](CO)O1)c1ccccc1	-3	-6	1	-5	2	.
COc1cc2nc(N3CCNCC3)nc(N)c2cc1OC	.	64*	4	.	6	.	DNA binding=-9%
CC(Sc1nnc(N)s1)C(=O)Nc1ccc(N2CCOCC2)cc1 (stereo not given)	.	4	0	.	21*	0
CCOC(=O)c1[nH]c2cc3c(cc2c1CCCN1C(=O)c2ccccc2C1=O)OCCO3	.	?	-2	.	-3	.	DNA binding=5%
C[C@@H]1CCCCO[C@@H](CN(C)Cc2ccc(Cl)c(Cl)c2)[C@H](C)CN([C@H](C)CO)C(=O)c2cc(NS(=O)(=O)c3ccccc3)ccc2O1	0	2	3	0	5	.
CN1CCN(CCNC(=O)c2cc3c(=O)n(C)c4ccccc4c3n2C)CC1	-7	64*	0	19	-1	.	DNA binding=0%
COCCNC(=O)CCCC(=O)NCCOC	.	-2	1	.	35*	-2
C[C@@H]1CN([C@@H](C)CO)C(=O)c2cc(NC(=O)Nc3cccc4ccccc34)ccc2O[C@@H](C)CCCCO[C@H]1CN(C)C(=O)CCCN(C)C	1	14	3	27	1	.	AID977628=?
O=C(C[C@@H]1CC[C@H]2[C@@H](COC[C@@H](O)CN2CCc2ccccc2)O1)NCc1ccccc1	-2	-7	1	-1	-5	.
Cc1cc(C)c2c(c1)c1nnc(SCCN3CCCCC3)nc1n2C	-14	73*	1	86*	-4	.	DNA binding=7%;RAD52 DNA ctr=i
